Reference: ChEMBL document CHEMBL4513216, “Probing the Open Global Health Chemical Diversity Library for Multistage-Active Starting Points for Next-Generation Antimalarials” (ACS Infect Dis, 2020)

Assay: Toxicity liver stage against HepG2, at 10uM
Format: cell-based
Set-up: test concentration 10 uM, cell line HepG2-A16-CD81EGFP
Settings: human, HepG2-A16-CD81EGFP cells; read-out: INHIBITION
Procedure, shortened: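 Uninfected HepG2-A16-CD81EGFP cells, 3 × 10^3 per well, 1536-well, plated on prespotted compound at 10 μM final, parasite-free screening media added to match infected plates; puromycin 10 μM positive, DMSO 0.5% negative; run in parallel with 48 h PbLuc assay at 37 °C, 5% CO2; viability by CellTiter-Glo luminescence, normalized to controls.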

Structure (SMILES) | cytotoxicity at 10 µM
CC(C)c1cc(NC(=O)c2ccc(C(=O)NC(C)(C)C)cc2)[nH]n1 | -0.164%
O=C(c1cccs1)N1CCC2(C1)c1ccccc1S(=O)(=O)N2CC1CC1 (centres undefined) | -4.27%
COc1cccc(COCC(=O)N2CCC(CC(N)=O)CC2)c1 | -4.56%
COCCc1noc(CNC2CCSC2)n1 (centres undefined) | -15%
CC(C)c1cc(C(=O)N2CCN(C)[C@@H]3CS(=O)(=O)C[C@@H]32)no1 | 4.14%
Cc1cnc(C2CCCN(C(=O)c3c[nH]c(=O)[nH]c3=O)C2)s1 (centres undefined) | -1.58%
O=C(N[C@@H]1CN(c2ncccn2)C[C@@H]2CCCO[C@@H]21)c1cnccn1 | 0.199%
Cc1cc(C(=O)N2CCN[C@H](C)C2)c2ccc(F)cc2n1 | 13.7%
Cc1nc(NC2CCCC2)cc(C2CCN2C(=O)c2cccnc2)n1 (centres undefined) | 0.848%
Cc1nc(C2CCCN(C(=O)CCCn3cccn3)C2)no1 (centres undefined) | -3.84%
CN(Cc1noc(C2CC2)n1)C1CCN(Cc2ccc(F)c(F)c2)C1 (centres undefined) | -0.279%
CC(C)NC(=O)CNC(C)c1c(F)cccc1Cl (centres undefined) | 7.22%
COCCc1noc(CNC2CCCC(C)(C)C2)n1 (centres undefined) | -0.475%
O=C1NCCCc2[nH]c(C3CCN(C(=O)C4CC4)CC3)nc21 | -3.46%
COc1ccc(NC(=O)N(CCO)Cc2ccsc2)c(OC)c1 | 12.2%
CN1CCCN(C(=O)c2nc3c(s2)CCCN3CC2CC2)CC1 | 10%
Cc1cc(C(=O)N2C[C@H](CO)C[C@H](CN3CCOCC3)C2)cnc1C | 3.98%
O=C(c1ccoc1)N1CCN(Cc2ccccc2F)CC1 | -13.2%
Cc1ccc(NC(=O)c2nc(N3CCCCC3)ncc2Cl)cc1I | -0.906%
CN(C)C(=O)N1CCCC2(CCN(c3ccsc3)C2=O)C1 (centres undefined) | -72.5%
CCC(CO)NCc1ccc(-c2ccc(Cl)cc2)o1 (centres undefined) | 5.24%
Cc1nc(CN2C(=O)CCC23CCN(Cc2ccoc2)CC3)cs1 | -0.902%

Structure (SMILES) | cytotoxicity at 10 µM
Cc1nc(-c2c(-c3ccccc3)ncn2[C@H]2C[C@@H](C(=O)O)N(C)C2)co1 | 0.024%
Cc1ccccc1SCC(=O)NS(=O)(=O)c1ccc2c(c1)OCCO2 | -1.22%
COc1ccc(CN2CCO[C@H]3CN(C4CCC4)CC[C@H]3C2=O)cc1 | -148%
CC(C)(C)c1ncc2c(n1)CN(C(=O)c1ccc(-n3cnnn3)cc1)C2 | -1.98%
CC(C)(C)SCC(=O)NCCc1csc(N2CCCC2)n1 | 8.74%
CCn1c(C2CCN(Cc3cc(C)n(NC(C)=O)c3C)CC2)n[nH]c1=O | 4.74%
Cc1ccc(-c2cnnc(NCC3(N4CCOCC4)CCCC3)n2)o1 | -6.79%
Cc1cnc(CNCc2cnc(-c3ccccc3C)s2)cn1 | -0.37%
Cc1cc(C)n(CC(=O)N2C[C@H]3CC[C@@H](C2)N(CC2CCC2)C3)c(=O)n1 | 13.3%
O=C(NCCc1cccs1)N1CCCC1CCCO (centres undefined) | 5.82%
CN(Cc1cccnc1)CC1(O)CCCN(CC(C)(C)C)C1=O (centres undefined) | 3.09%
COc1ccc(C)cc1C(C)NS(=O)(=O)c1ccc2c(c1)CCC(=O)N2 (centres undefined) | -33%
COCCN1CC(C(=O)N(C)Cc2cc(-c3cccnc3)no2)CC1=O (centres undefined) | -1.99%
O=C1OCCN1CCCN1CCCC1c1ccc(O)cc1 (centres undefined) | -6.3%
CN(Cc1ccncc1)C1CC2(CCN(Cc3ccccn3)CC2)C1 | -90.4%
O=C(N1CCCO1)[C@@]12CCO[C@@H]1CCN(Cc1cccnc1)C2 | -4.26%
Cc1cc(O)c(OCC(=O)/N=c2\[nH]c(C)cs2)cn1 | 6.36%
CC(=O)N1CCC(c2nccnc2Nc2ncc(C)s2)CC1 | 10.1%
Cc1nn(C)c(Cl)c1C1CCCN1C(=O)c1ccc(N(C)C)nn1 (centres undefined) | -9.01%
CCS(=O)(=O)N1CCc2ccc(NC(=O)Nc3cccc(C)c3)cc21 | 42.3%
CC(C)C(=O)N1CCC(C2C(=O)Nc3ccccc32)CC1 (centres undefined) | -1.54%
Cc1cnn(CCNCC(O)COc2ccc3ccccc3c2)c1 (centres undefined) | -6.31%

Structure (SMILES) | cytotoxicity at 10 µM
O=C(NCCNc1ccccn1)N1CCSCC1 | -9.58%
CC1CCN(C(=O)[C@@H]2C[C@H]3OCC[C@H]3N(Cc3ccoc3)C2)CC1 | -72.5%
Cc1cc(NC(=O)NCC(O)COc2ccccc2)n(C)n1 (centres undefined) | -3.19%
Cn1cnc2c1CCN(Cc1csc(-c3ccc(F)cc3)n1)C2 | -4.78%
COc1ccccc1CNC(C)c1ccc2[nH]c(=O)[nH]c2c1 (centres undefined) | -18%
CC(NC(=O)NCc1cccnc1N(C)C)c1cccs1 (centres undefined) | 1.76%
CC1CCCCN1Cc1nc(Cc2ccccc2)no1 (centres undefined) | 4.61%
O=C([C@H]1COC[C@H]2CN(C3CCCCC3)C[C@H]21)N1CCOCC1 | -110%
COc1ccc(CN2CCSCC2)c(OC)c1 | 7.94%
Cn1cc(NC(=O)N2CCC(CN3CCCC3)CC2)ccc1=O | -11.5%
CCN(Cc1noc(C)n1)C(=O)C(c1cccc(C)c1)N(C)C (centres undefined) | -1.34%
CSCC(=O)N(C)Cc1noc(-c2ccccc2)n1 | -4.34%
CC(NC(=O)CSCC#N)c1ccc(F)cc1 (centres undefined) | -2.51%
COc1ccccc1CNC(=O)Cn1ncc2c1c(C)nn2C | 10.6%
Cc1noc([C@@H]2C[C@H](NC(=O)Nc3cccc(F)c3)CN2C)n1 | -2.17%
O=C(c1ccc2c(c1)[nH]c(=O)n2C1CCCC1)N1CC(O)C1 | -53.5%
COc1cccc(CNC(=O)NC2(c3nc(C)no3)CCCCC2)c1 | 4.04%
COc1ccc(C(=O)N2CCOC3(CNCCOC3)C2)c(OC)n1 (centres undefined) | -8.2%
O=C(Cn1nc(-c2ccc(F)cc2)oc1=O)NCC1CCCO1 (centres undefined) | 1.62%
O=S(=O)(CC1CCCCO1)Nc1cc(F)ccc1-n1cccn1 (centres undefined) | 7.71%
COc1cc(F)ccc1C(C(=O)O)N(C)Cc1ccon1 (centres undefined) | -5.31%
O=C(Cc1ccccc1C(F)(F)F)N1CCC2(CC1)[C@H](O)C[C@@H]2O | -4.87%

Structure (SMILES) | cytotoxicity at 10 µM
CCc1cc(N2CCC(N[C@@H]3CS(=O)(=O)C[C@H]3O)CC2)nc(N(C)C)n1 | -0.157%
CCC[C@H]1CN(S(C)(=O)=O)C[C@@H]1NC(=O)c1ccc(COC)cc1 | 1.1%
CC(NCc1cnc(C2CCC2)s1)c1cccc(-n2ccnc2)c1 (centres undefined) | 4.12%
Cc1ccc(C2CCCN(S(=O)(=O)N3CCOCC3)C2)nc1 (centres undefined) | 4.25%
O=C(c1ccc(F)cc1F)N(CC(F)(F)F)C1CCOCC1 | 1.24%
Cc1ccsc1C(=O)N1CC[C@@H](N(C)C)[C@@H]1Cc1cnn(C)c1 | -77.6%
CNC(=O)CN1CC[C@H]2CN(C(=O)c3cccc(C)c3)C[C@H]2C1 | -2.45%
CC(C)n1cc(C(=O)NCCCn2ccnc2)c2n[nH]c(=O)c-2c1 | -4.17%
CCc1cnc(N2CCc3ncnc(N4CCN(C)CC4)c3CC2)nc1 | -1.13%
Cc1cc(CC(C)NC(=O)COc2ccc(F)cc2F)[nH]n1 (centres undefined) | -49%
COc1ccc(CNCC2CNc3ccnn3C2)cn1 (centres undefined) | -3.84%
Cc1nc(C(C)C)sc1C(=O)N(C)Cc1cnn(C)c1 | 6.45%
Cc1nc(-c2cccc(N3CCC(N4CCCC(C#N)C4)CC3)c2)cs1 (centres undefined) | 6.22%
CC(C)OCCC(=O)NS(=O)(=O)N1CCOc2ccccc21 | -0.955%
COc1ccnc(NC(Cc2ccccc2)C(N)=O)n1 (centres undefined) | 20.7%
Cc1ccc(C(=O)NC2CCN(Cc3nc(C(C)C)no3)CC2)s1 | 3.82%
CCO[C@H]1C[C@@H](O)C12CCN(C(=O)CN1CCCCCC1=O)CC2 | 2.71%
CCc1cc(=O)n(CC(=O)N2CCCC2)c(-c2cccc(F)c2)n1 | 6.75%
CSCc1cc(F)ccc1CNC(=O)N1CCOCC1 | 8.06%
CC(=O)N1C[C@H](NS(=O)(=O)Cc2cccc(Cl)c2)[C@@H](C(C)C)C1 | -1.73%
Cc1cn2nc(N3CCn4c(nnc4C(C)C)C3)sc2n1 | 5.73%
Cn1cc(NC(=O)Nc2cccc3cccnc23)ccc1=O | -9.22%

Structure (SMILES) | cytotoxicity at 10 µM
Cc1ccc(CNC2(Cc3cc(-c4cccc(O)c4)on3)COC2)o1 | -0.873%
Cc1cc(C(=O)NC(C)CC(=O)c2cccs2)n(C)n1 (centres undefined) | -0.0944%
O=C(O)CC1CN(Cc2ccccc2)CCO1 (centres undefined) | 6.54%
CCn1cc(-c2c(C)c(C3CCOC(C)(C)C3)nc(N)c2C#N)cn1 (centres undefined) | -10.3%
CCNC(=O)N1CCC(c2ccccc2)C1 (centres undefined) | -3.57%
COc1ccc(Cc2noc(-c3ccc(NC(C)CO)nc3)n2)cc1 (centres undefined) | -3.06%
O=C1CC2(CCN(Cc3ncc[nH]3)CC2)CN1Cc1cc(F)cc(F)c1 | -5.53%
O=C(O)c1cccc(C2CCCN(S(=O)(=O)C3CC3)C2)c1 (centres undefined) | 3.24%
CC1=N[C@@]2(CC[C@@H]3CN(S(=O)(=O)C4CC4)C[C@@H]32)C(=O)N1CC(C)C | -76.8%
COc1cc(C)ccc1OCCN1CC[C@@]2(O)CCNC[C@H]2C1 | -157%
O=S(=O)(NC1CC1)c1cccc(Br)c1 | -3.52%
CS(=O)(=O)NCCNC(=O)c1ccc(OCc2ccccc2)nc1 | 4.43%
CN1CCN(C(=O)Cc2ccc(S(=O)(=O)C(F)F)cc2)CC1 | 12%
c1csc(-c2nnc(CSCCN3CCOCC3)o2)c1 | -5.77%
COc1cccc(Cn2cc(N3C(=O)CCC3=O)cn2)c1 | -2.75%
COc1ncccc1CN1CC[C@H]2O[C@H](c3nnc(C)o3)CC[C@H]21 | 15.1%
COc1ccnc(N2CCN(C(=O)c3cnc(C4CC4)s3)CC2)n1 | -5.35%
CCCS(=O)(=O)N1Cc2c(ncn2Cc2ccccc2)C[C@H]1C(=O)OC | 0.434%
COCC(=O)N(C)Cc1ccc(OCc2cccs2)cc1 | 1.73%
O=C(Cn1ccc2c(Cl)cccc21)N1CCC2(CC1)OCCO2 | 14.2%
CC(NCc1ccccc1CN1CCCC1=O)c1ccc(C#N)cc1 (centres undefined) | 3.09%
